The text below walks through data of the array DNA melting data of Ke et al. (doi:10.1101/2024.01.08.574731).

A short description of data set [1]: folding enthalpy; higher = less favourable; fluorescence melt of hairpins on a sequencing array, two-state fit. To be noted: sodium 0.088 M. The essentials: (§1)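 Folding enthalpy and melting temperature come from bootstrapped two-state fits to Cy3 fluorescence of library hairpins carrying annealed Cy3 and quencher oligos on a sequenced MiSeq flow cell. Imaging was done in 50 mM Na-HEPES pH 8.0, 25 mM NaCl, stepping by 2.5 °C up to 60 °C, and signals were normalised to pre-quench Cy3 and to control constructs. Results of four replicates were combined by inverse variance, and fitted temperatures were raised by 9.35 °C to match UV melts.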

Data set [2] can be described thus: melting temperature; fluorescence melt of hairpins on a sequencing array, two-state fit, raised by 9.35 °C to match UV melts. Conditions: sodium 0.088 M. The essentials: as §1

For the sequence GACGGAGGAAACTTCGTC ((((.((....)).)))), in data set [1], the folding enthalpy was -42.1 kcal/mol. Moreover, in data set [2], the Tm worked out at 49.6 °C.
Taken in the same sequence, the figures for GTACTTCGAAAGAATAC (((.(((....)))))) were -7.86 kcal/mol and 25.9 °C.
For GCGCACGAAAGTGCCCGC ((((((....)))..))), in that order: -12 kcal/mol and 47 °C.
Taken in the same sequence, the figures for GGACGCGAAAGCGATCC ((((((....))).))) were -16.7 kcal/mol and 57.4 °C.
Take GCTAAGCGAAAGCCAAGC (((..((....))..))): the folding enthalpy in data set [1] is -20.3 kcal/mol. Also, the Tm in data set [2] came out at 38 °C.
For GCACACGAAAGTGCTGC ((((((....))).))), in that order: -34 kcal/mol and 54.7 °C.
For the sequence GCAAGGCGAAAGCGGTGC (((..((....))..))), the folding enthalpy in data set [1] is -21.2 kcal/mol. Also, the Tm in data set [2] turned out to be 47.1 °C.
Taken in the same sequence, the figures for GGTCGCGAAAGCGGCACC ((((((....)))..))) were -9.3 kcal/mol and 52.8 °C.
As for GAACTTGGAAACGAGTTC (((((.(....).))))), the folding enthalpy in data set [1] is -38 kcal/mol. The Tm in data set [2] stood at 44.2 °C.
For GACTGGCGAAAGCCTGTC (((.(((....))).))), in that order: -21.6 kcal/mol and 68.9 °C.
For GGGCTCCGAAAGGACCC (((.(((....)))))), in that order: -30.1 kcal/mol and 57.4 °C.
For the sequence GAGAGCGAAAGCTTCTC ((((((....))).))), in data set [1], the folding enthalpy was -21.9 kcal/mol. Moreover, the Tm in data set [2] is 48 °C.
In the case of GGTTGTGCGAAAGCAACC (((..(((....)))))), the folding enthalpy in data set [1] was -19.1 kcal/mol. Further, the Tm in data set [2] was found to be 42.8 °C.
For the sequence GCCCCAGGAAACCGGGGC (((((.(....).))))), the folding enthalpy in data set [1] was -41.2 kcal/mol. Also, the Tm in data set [2] is 59.3 °C.
Taken in the same sequence, the figures for GGGGGGGGAAACTCCCCC (((((.(....).))))) were -20.3 kcal/mol and 64.3 °C.
For GGAGATGGAAACACCTCC ((((.((....)).)))), in that order: -29.7 kcal/mol and 39.7 °C.
Consider GCTCAGTCGAAAGACAGC (((..(((....)))))), for which the folding enthalpy in data set [1] was -15.3 kcal/mol. For the same sequence, in data set [2], the Tm was 37.3 °C.
Taken in the same sequence, the figures for GTACCCGAAAGGGTTTAC ((((((....)))..))) were -8.12 kcal/mol and 33 °C.
Taken in the same sequence, the figures for GCTCCGCGAAAGCCGAGC ((((.((....)).)))) were -34.5 kcal/mol and 58.4 °C.
On to GGCCTCCCGAAAGGGGCC (((..(((....)))))), for which, in data set [1], the folding enthalpy is -18.7 kcal/mol. For the same sequence, the Tm in data set [2] is 59.1 °C.
For GAGTCGAAAGACTC (((((....))))), in that order: -29.4 kcal/mol and 60.8 °C.
Taken in the same sequence, the figures for GTCGCCGAAAGGCCAGAC ((((((....)))..))) were -13.5 kcal/mol and 40.7 °C.
For GGATGCGAAAGCACATCC ((((((....)))..))), in that order: -19.2 kcal/mol and 42.2 °C.
In the case of GCCGACGGAAACGCCGGC ((((.((....)).)))), in data set [1], the folding enthalpy was -38.7 kcal/mol. For the same sequence, the Tm in data set [2] is 63 °C.
Taken in the same sequence, the figures for CGGAGACGGAAACGTCCG (((..(((....)))))) were -17.6 kcal/mol and 47.1 °C.
As to GAGAGCGCGAAAGCGCTC (((..(((....)))))), the folding enthalpy in data set [1] is -6.4 kcal/mol. Also, in data set [2], the Tm came out at 63.2 °C.
Taken in the same sequence, the figures for GCGTCTCTACGC ((((....)))) were -24.4 kcal/mol and 52.9 °C.
In the case of GATCGGCATCCGATC ((((((...)))))), the folding enthalpy in data set [1] was -40.1 kcal/mol. In addition, the Tm in data set [2] was 55.3 °C.
For GATCGACAAGTCGATC ((((((....)))))), in that order: -44.7 kcal/mol and 58.9 °C.
On to GGTCTGGGAAACCAAACC (((.(((....))).))), for which the folding enthalpy in data set [1] is -29.9 kcal/mol. In data set [2], the Tm came out at 35.1 °C.
As to GTTACGTCGAAAGACAAC (((..(((....)))))), the folding enthalpy in data set [1] is -10.3 kcal/mol. Also, the Tm in data set [2] is 24.5 °C.
For the sequence GCCACGCGAAAGCCCGGC (((..((....))..))), the folding enthalpy in data set [1] is -18.5 kcal/mol. For the same sequence, in data set [2], the Tm turned out to be 43.7 °C.
GATCCGACTGCGGATC ((((((....)))))): the folding enthalpy in data set [1] is -48.8 kcal/mol. In data set [2], the Tm was found to be 56.1 °C.
Taken in the same sequence, the figures for GCTTGTCGAAAGACGAGC (((.(((....))).))) were -36.9 kcal/mol and 61.3 °C.
Taken in the same sequence, the figures for GGATGGAAACATCC (((((....))))) were -29.8 kcal/mol and 51.8 °C.
AAGAGGAAACTCTT (((((....))))): the folding enthalpy in data set [1] was -9.65 kcal/mol. For the same sequence, in data set [2], the Tm was determined as 28 °C.
Turning to GATCATTAAATGATC ((((((...)))))), the folding enthalpy in data set [1] was -28.6 kcal/mol. In addition, in data set [2], the Tm is 44 °C.
